Each block holds one compound with its values, some of them ahead of it.
Legend:
HepG2 cells [1] = assay: Resazurin reduction assay; assay type: cell-based, human; settings: HepG2, 1 h or 24 h incubation, 0–100 μM, vs negative control 1% DMSO
In short: (§1)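 Cells were seeded at 180,000 per well (HepG2 in RPMI 1640, HT29 in DMEM; 5% FCS, 37 °C, 5% CO2). After 24 h they were exposed to 0.1, 1, 10 or 100 μM test compound for 1 h or 24 h, using DMSO stocks diluted 1:100, in triplicate. Controls were 0.1% SDS and 1% DMSO. Cells were washed and given resazurin for 1 h; fluorescence was read at 544/590 nm. Blank-subtracted values are % of DMSO control, mean ± SD of three experiments.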

HT29 cells [2] = assay: Resazurin reduction assay; assay type: cell-based, human; settings: HT29, 1 h or 24 h incubation, 0–100 μM, vs negative control 1% DMSO
In short: as §1

HepG2 cells [3] = assay: Comet assay; assay type: cell-based, human; settings: for Total DNA strand breaks with FPG treatment (%-TI): HepG2, 24 h, 10 or 100 μM, FPG treated, two independent experiments; for Background DNA-strand breaks (tail intensity): HepG2, 24 h incubation, 10–100 μM, without FPG
In short: (§2)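 Cells at 80–90% confluence, viability >80% by trypan blue (HepG2 in RPMI 1640, HT29 in DMEM; 5% FCS) were exposed 24 h to 10 or 100 μM test compound from DMSO stock diluted 1:1000. Controls were 0.1% DMSO and 10 J/m2 UVC. Slides were lysed overnight at 4 °C, then treated with FPG or buffer. Unwinding was pH 13.5, 20 min; electrophoresis 20 min, 25 V. Mean tail intensity was scored on 2 × 50 cells/slide. Without FPG: three independent experiments; with FPG: two, in duplicate.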

HT29 cells [4] = assay: Comet assay; assay type: cell-based, human; settings: for Total DNA strand breaks with FPG treatment (%-TI): HT29, 24 h, 10 or 100 μM, FPG treated, two independent experiments; for Background DNA-strand breaks (tail intensity): HT29, 24 h incubation, 10–100 μM, without FPG
In short: as §2

[5] = in vitro studies; ref Prasad, 2000; cited from earlier work
[6] = tested on: human ovary carcinoma cell line ES-2; settings: ES-2, 48 h incubation, at 1 mM; ref Liu et al., 2017; cited from earlier work
[7] = tested on: HT29 clone 19A human colon tumor cells; settings: ref Pool-Zobel et al., 2000, cited from earlier work; for DNA strand breaks (comet assay): 15 min incubation, 100 μM END and ENL
[8] = ref Hu et al., 2007; cited from earlier work
[9] = tested on: extracellular vascular endothelial growth factor (VEGF); settings: in vivo, mice with established human breast cancer; ref Dabrosin et al., 2002; cited from earlier work
[10] = tested on: microbiota from human faeces; settings: incubation with microbiota from human faeces for 24 h; ref Heinonen et al., 2001; cited from earlier work
[11] = stated in the introduction, no reference given; cited from earlier work
[12] = tested on: human myelocytic HL-60 leukemia cancer cells; settings: HL-60, incubation with 0.5–40 μM; ref Park et al., 2008; cited from earlier work

Relative vitality (HepG2 cells [1]): no significant reductions | Relative vitality (HT29 cells [2]): no significant reductions | Total DNA strand breaks with FPG treatment (%-TI) (HepG2 cells [3]): No modulation | Background DNA-strand breaks (tail intensity) (HepG2 cells [3]): No significant modulation | Total DNA strand breaks with FPG treatment (%-TI) (HT29 cells [4]): No modulation | Background DNA-strand breaks (tail intensity) (HT29 cells [4]): No significant modulation
SMILES: OC[C@H](Cc1cccc(O)c1)[C@H](CO)Cc1cccc(O)c1 [END, (2R,3R)-2,3-bis[(3-hydroxyphenyl)methyl]butane-1,4-diol]
Levels of reactive oxygen species (antioxidant effect) [5]: reduce the levels of reactive oxygen species | Vitality [6]: significant decrease in vitality | DNA strand breaks (comet assay) [7]: no differences to the negative control | Oxidised pyrimidine DNA bases [7]: reduced | Protection against DNA damage and lipid peroxidation [8]: protect against DNA damage and lipid peroxidation

Relative vitality (HepG2 cells [1]): no significant reductions | Relative vitality (HT29 cells [2]): no significant reductions | Total DNA strand breaks with FPG treatment (%-TI) (HepG2 cells [3]): no significant modulation | Background DNA-strand breaks (tail intensity) (HepG2 cells [3]): No significant modulation | Total DNA strand breaks with FPG treatment (%-TI) (HT29 cells [4]): no significant modulation | Background DNA-strand breaks (tail intensity) (HT29 cells [4]): No significant modulation
SMILES: O=C1OC[C@H](Cc2cccc(O)c2)[C@H]1Cc1cccc(O)c1 [ENL, (3R,4R)-3,4-bis[(3-hydroxyphenyl)methyl]oxolan-2-one]
Extracellular VEGF [9]: suppressed | Levels of reactive oxygen species (antioxidant effect) [5]: reduce the levels of reactive oxygen species | Vitality [6]: significant decrease in vitality | DNA strand breaks (comet assay) [7]: no differences to the negative control | Oxidised pyrimidine DNA bases [7]: reduced | Oxidized purine DNA bases [7]: had such an impact | Protection against DNA damage and lipid peroxidation [8]: protect against DNA damage and lipid peroxidation

SMILES: COc1cc([C@H]2OC[C@H]3[C@@H]2CO[C@@H]3c2ccc(O[C@@H]3O[C@H](CO)[C@@H](O)[C@H](O)[C@H]3O)c(OC)c2)ccc1O[C@@H]1O[C@H](CO)[C@@H](O)[C@H](O)[C@H]1O [Pin-DG, pinoresinol diglycoside]
Conversion into END and ENL [10]: 55%

SMILES: COc1cc(C[C@@H](CO)[C@H](CO)Cc2ccc(O)c(OC)c2)ccc1O [Seco, secoisolariciresinol]
Conversion into END and ENL [10]: 72% | Levels of reactive oxygen species (antioxidant effect) [5]: reduce the levels of reactive oxygen species | Protection against DNA damage and lipid peroxidation [8]: protect against DNA damage and lipid peroxidation

SMILES: COc1cc(C[C@@H](CO[C@@H]2O[C@H](CO)[C@@H](O)[C@H](O)[C@H]2O)[C@H](CO[C@@H]2O[C@H](CO)[C@@H](O)[C@H](O)[C@H]2O)Cc2ccc(O)c(OC)c2)ccc1O [Seco-DG, seco-diglycoside]
Solubility in water [11]: highly soluble

Relative vitality (HepG2 cells [1]): no significant reductions | Relative vitality (HT29 cells [2]): no significant reductions
SMILES: COc1cc([C@H]2OC[C@H]3[C@@H]2CO[C@@H]3c2cc(OC)c(O)c(OC)c2)cc(OC)c1O [Syr, 4,4′-(1S,3aR,4S,6aR)-Tetrahydro-1H,3H-furo[3,4-c]furan-1,4-diylbis(2,6-dimethoxy-phenol)]
Cell vitality (MTT assay) [12]: significant concentration-dependent decrease

SMILES: O=c1c(-c2ccc(O)cc2)coc2cc(O)cc(O)c12 [genistein, reference compound]
DNA strand breaks (comet assay) [7]: induced highly significant

Reference: PMC8320611 (Current Research in Toxicology, 2020)
